Measured values: ChEMBL document CHEMBL1122328, “Hypolipidemic activity of phthalimide derivatives. 2. N-phenylphthalimide and derivatives” (1983)

Experiments:
[1] = tested on: Mus musculus; test: Effect on mg of lipid from CF1 male mice after 16 days at a dose of 10 (mg/kg/day); type: functional
Summary of the method: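 CF1 male mice dosed ip for 16 days at 10–60 (mg/kg)/day; liver taken and 10% homogenate made in 0.25 M sucrose + 0.001 M EDTA; aliquot extracted by Folch and Bligh–Dyer methods, mg lipid weighed, cholesterol measured by Liebermann–Burchard method; n = 6; % of 1% CMC control.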

[2] = tested on: Mus musculus; test: In vitro effect on CF1 male mouse on acyltransferase after 16 days at a dose of 60 (mg/kg)/day; type: functional
Summary of the method: (§1)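 In vivo enzyme study. CF₁ male mice were dosed ip for 16 days in 1% CMC, and liver was homogenised to 10% in 0.25 M sucrose with 0.001 M EDTA. Enzymes assayed: acetyl-CoA synthetase as hydroxamate at 540 nm after 30 min at 37 °C; HMG CoA reductase with [1-¹⁴C]acetate in 9000g supernatant for 60 min at 37 °C; fatty acid synthetase with [2-¹⁴C]malonyl-CoA; acyltransferase with [³H]glycerol 3-phosphate and microsomes for 10 min; phosphatidate phosphohydrolase as released phosphate at 820 nm after 30 min. N = 6; reported as % control.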

[3] = tested on: Mus musculus; test: Effect on neutral lipids from CF1 male mice after 16 days at a dose of 40 (mg/kg/day); type: functional
Summary of the method: (§2)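 Dosing was ip in CF₁ male mice (~25 g) for 16 days, with compound suspended in 1% carboxymethylcellulose. Liver was then taken and homogenised to 10% in 0.25 M sucrose with 0.001 M EDTA. Lipid was extracted from a 2 mL aliquot by the Folch and Bligh–Dyer methods and total mg of lipid was weighed. Cholesterol (Liebermann–Burchard), triglycerides (kit), neutral lipids and phospholipids were then measured; N = 6; reported as % of vehicle control.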

[4] = tested on: Mus musculus; test: Effect on neutral lipids from CF1 male mice after 16 days at a dose of 60 (mg/kg/day); type: functional; summary of the method: as §2
[5] = tested on: Mus musculus; test: Effect on triglycerides from CF1 male mice after 16 days at a dose of 40 (mg/kg/day); type: functional; summary of the method: as §2
[6] = tested on: Mus musculus; test: Effect on Serum cholesterol levels on CF1 male mice at a dose of 100 (mg/kg)/day after 9 days; type: functional
Summary of the method: (§3)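 CF1 male mice (~25 g), drug suspended in 1% carboxymethylcellulose in water, given ip daily for 16 days; n = 6; vehicle control. Tail-vein blood on days 9 and 16, serum cholesterol by modified Liebermann–Burchard reaction; day-14 serum triglyceride by commercial kit; expressed as % control.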

[7] = tested on: Mus musculus; test: Effect on Serum cholesterol levels on CF1 male mice at a dose of 12.5 (mg/kg)/day after 16 days; type: functional; summary of the method: as §3
[8] = tested on: Mus musculus; test: Effect on Serum cholesterol levels on CF1 male mice at a dose of 20 (mg/kg)/day after 9 days; type: functional; summary of the method: as §3
[9] = tested on: Mus musculus; test: Effect on Serum cholesterol levels on CF1 male mice at a dose of 50 (mg/kg)/day after 16 days; type: functional; summary of the method: as §3
[10] = tested on: Mus musculus; test: Effect on Serum cholesterol levels on CF1 male mice at a dose of 50 (mg/kg)/day after 9 days; type: functional; summary of the method: as §3
[11] = organism: Mus musculus; test: Effect on Serum cholesterol levels on Hyperlipidemic induced mice After 2-week diet; type: functional
Summary of the method: (§4)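 Mice fed atherogenic diet for 2 weeks to raise serum lipids, then given drug at 20 (mg/kg)/day ip for a further 2 weeks; serum cholesterol and triglyceride measured after the diet and after 14 days dosing; n = 6; compared with 1% CMC and diet-only controls; % control.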

[12] = tested on: Mus musculus; test: Effect on Serum triglceride levels on CF1 male mice at a dose of 12.5 (mg/kg)/day after 14 days; type: functional; summary of the method: as §3
[13] = tested on: Mus musculus; test: Effect on Serum triglceride levels on CF1 male mice at a dose of 20 (mg/kg)/day after 14 days; type: functional; summary of the method: as §3
[14] = tested on: Mus musculus; test: Effect on Serum triglceride levels on CF1 male mice at a dose of 25 (mg/kg)/day after 14 days; type: functional; summary of the method: as §3
[15] = tested on: Mus musculus; test: Effect on Serum triglceride levels on Hyperlipidemic induced mice After 14 days dosing.; type: functional; summary of the method: as §4
[16] = tested on: Mus musculus; test: In vitro effect on CF1 male mouse onAc-CoA carboxylase after 16 days at a dose of 20 (mg/kg)/day; type: functional; conditions: in the assay text read “In vivo” for “In vitro”
Summary of the method: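 Mice (CF1 males) given agent ip daily for 16 days in 1% carboxymethylcellulose; liver 10% homogenate in 0.25 M sucrose + 0.001 M EDTA. Acetyl-CoA carboxylase first polymerized 30 min at 37 °C, then incubated 30 min at 37 °C with sodium [14C]bicarbonate (41.0 mCi/mmol); incorporated label counted. Activity as % of vehicle control; N = 6.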

[17] = tested on: Mus musculus; test: In vitro effect on CF1 male mouse on Ac-CoA synthetase after 16 days at a dose of 60 (mg/kg)/day; type: functional; summary of the method: as §1
[18] = organism: Mus musculus; test: In vitro effect on CF1 male mouse on Cholesterol side- chain oxidation; type: functional
Summary of the method: (§5)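 In vitro test on 10% CF₁ male mouse liver homogenate (0.25 M sucrose, 0.001 M EDTA) with 2.5 μmol test drug. Assays: acetyl-CoA synthetase and citrate lyase as hydroxamate at 540 nm, 30 min, 37 °C; citrate exchange from [¹⁴C]citrate-loaded mitochondria after 10 min with drug; side-chain oxidation by ¹⁴CO₂ from [26-¹⁴C]cholesterol, 18 h, 37 °C; acetyl-CoA carboxylase by [¹⁴C]bicarbonate fixation after 30 min polymerization then 30 min at 37 °C.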

[19] = tested on: Mus musculus; test: In vitro effect on CF1 male mouse on Fatty acid synthetase after 16 days at a dose of 20 (mg/kg)/day; type: functional; summary of the method: as §1
[20] = tested on: Mus musculus; test: In vitro effect on CF1 male mouse on Fatty acid synthetase after 16 days at a dose of 40 (mg/kg)/day; type: functional; summary of the method: as §1
[21] = tested on: Mus musculus; test: In vitro effect on CF1 male mouse on HMGCoA reductase after 16 days at a dose of 10 (mg/kg)/day; type: functional; summary of the method: as §1
[22] = organism: Mus musculus; test: In vitro effect on CF1 male mouse on Ac-CoA carboxylase; type: functional; summary of the method: as §5
[23] = tested on: Mus musculus; test: In vitro effect on CF1 male mouse on Ac-CoA synthetase after 16 days at a dose of 10 (mg/kg)/day; type: functional; conditions: in the assay text read “In vivo” for “In vitro”; summary of the method: as §1
[24] = tested on: Rattus norvegicus; test: Effect on very low density Phospholipids Holtzman rats after 14 days administration; type: functional
Summary of the method: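 Holtzman male rats (~400 g) received drug at 20 (mg/kg)/day for 14 days. On day 14, blood was collected from the abdominal aorta and serum was separated by centrifugation at 3500 rpm. Lipid content of the lipoprotein fractions was then determined.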

[25] = tested on: Rattus norvegicus; test: Effect on Chylomicrons of Phospholipids Holtzman rats after 14 days administration; type: functional
Summary of the method: (§6)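 Holtzman male rats (~400 g) given drug at 20 (mg/kg)/day for 14 days; on day 14 blood taken from the abdominal aorta and serum separated by centrifugation at 3500 rpm; lipid and protein content of the lipoprotein fractions measured.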

[26] = tested on: Rattus norvegicus; test: Effect on Chylomicrons of Triglycerides Holtzman rats after 14 days administration; type: functional; summary of the method: as §6
[27] = tested on: Rattus norvegicus; test: Effect on high density Phospholipids Holtzman rats after 14 days administration; type: functional; summary of the method: as §6
[28] = tested on: Rattus norvegicus; test: Effect on high density cholesterol Holtzman rats after 14 days administration; type: functional; summary of the method: as §6
[29] = tested on: Rattus norvegicus; test: Effect on low density Triglycerides Holtzman rats after 14 days administration; type: functional; summary of the method: as §6
[30] = tested on: Mus musculus; test: Effect on mg of lipid from CF1 male mice after 16 days at a dose of 60 (mg/kg/day); type: functional; summary of the method: as §2
[31] = tested on: Mus musculus; test: In vivo effect on CF1 male mouse on Lipid content after 16 days at a dose of 40 (mg/kg)/day

`CC(=O)c1ccccc1N1C(=O)c2ccccc2C1=O` showed a Control [1] of 84%, a Control [2] of 45% and a Control [3] of 62%. The Control [4] was 62%, the Control [5] was 91% and the Control [6] was 42%. The Control [7] was 43%, the Control [8] was 89% and the Control [9] was 29%. The Control [10] was 68%, the Control [11] was 289% and the Control [12] was 56%. For the same compound, the Control [13] was 56%, the Control [14] was 61% and the Control [15] was 86%. It also gave a Control [16] of 41%, a Control [17] of 86% and a Control [18] of 27%. For the same compound, the Control [19] was 97%, the Control [20] was 94% and the Control [21] was 98%. It also gave a Control [22] of 35%, a Control [23] of 53% and a Control [24] of 359%. It also gave a Control [25] of 171%, a Control [26] of 41% and a Control [27] of 446%. The Control [28] was 52%, the Control [29] was 52% and the Control [30] was 80%. It also gave a Control [31] of 80%.
